Results reported in ChEMBL document CHEMBL4513216, “Probing the Open Global Health Chemical Diversity Library for Multistage-Active Starting Points for Next-Generation Antimalarials” (ACS Infect Dis, 2020).

test: Toxicity liver stage against HepG2, at 10uM; type: cell-based; set-up: test concentration 10 uM, cell line HepG2-A16-CD81EGFP; details: human, HepG2-A16-CD81EGFP cells; read-out: INHIBITION
Outline: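 Uninfected HepG2-A16-CD81EGFP cells, 3 × 10^3 per well, 1536-well, plated on prespotted compound at 10 μM final, parasite-free screening media added to match infected plates; puromycin 10 μM positive, DMSO 0.5% negative; run in parallel with 48 h PbLuc assay at 37 °C, 5% CO2; viability by CellTiter-Glo luminescence, normalized to controls.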

Row | Structure (SMILES) | cytotoxicity at 10 µM [%]
1 | Cc1cc2nc(CO[C@H]3CN(CC4CC4)C[C@H]3F)[nH]c2cc1C | 1.04
2 | CS(=O)(=O)Nc1ccc([C@H]2OCC(=O)N[C@@H]2CO)cc1 | -5.4
3 | O=C1N(Cc2cccnc2)C[C@H]2CN(C3CCOCC3)CCN12 | -9.7
4 | Nc1c(N2CCCC2)ncnc1N1CCOCC1 | 12.8
5 | CN1CCCCC12CCN(c1nncs1)C2 (configuration not stated) | 7.1
6 | O=C(c1ncn2c1CNS(=O)(=O)c1ccccc1-2)N1CCCCC1 | 9.52
7 | Cc1cnc(N2CCC3(CC2)CC3CNC(=O)N(C)C)nc1 (configuration not stated) | 8.82
8 | COCC1CN(Cc2ccoc2)Cc2cn(C)nc21 (configuration not stated) | 7.55
9 | CCOCC1CN(S(=O)(=O)C2CC2)Cc2ncn(CC3CC3)c21 (configuration not stated) | 4.44
10 | Cc1cccc(CN2CC3(CCN(C(N)=O)CC3)OCC2=O)n1 | 2.17
11 | CO[C@H]1CCN(S(=O)(=O)c2cn(C)cn2)[C@H]1Cc1ccncc1 | 9.43
12 | C[C@H]1C[C@@H]2CCN(C(=O)c3cnccn3)C[C@H]2O1 | 2.96
13 | Cc1nn(Cc2ccc(C(=O)NC3CCS(=O)(=O)C3)cc2)c(C)c1Br (configuration not stated) | -3.71
14 | CCn1ccc(-c2nnc(SCC(=O)Nc3ccc(C)cc3)n2CC)n1 | 5.11
15 | CCN(CC)C(=O)c1nnsc1-c1ccccc1 | 1.88
16 | Cc1nc(CN(C)C(=O)CN(C)C)nc2c1CCC(=O)N2CCC(C)C | -10.5
17 | Cc1cc(C)n(CCNCc2cc(-c3ccccc3)c[nH]c2=O)n1 | -2.47
18 | O=C(CCn1ccnc1)N1CC[C@H](Oc2cccc(F)c2)[C@@H](O)CC1 | -1.83
19 | CC(C)n1nccc1CN1Cc2nccn2CC1c1ccccc1 (configuration not stated) | 5.38
20 | Cc1nc2c(c(NCCN3CCOCC3)n1)CCN(C)C2 | 4.09
21 | Cc1cc(C)nc(C2CCCN2c2ccnc(C)n2)n1 (configuration not stated) | -16.4

Row | Structure (SMILES) | cytotoxicity at 10 µM [%]
22 | Cc1nc[nH]c1CN1CCN(C2CCOCC2)CC(C(N)=O)C1 (configuration not stated) | -19.5
23 | Cc1ccc(-n2c(SCC(=O)O)nnc2-c2cccc(C)c2)cc1 | -2.05
24 | CC(=O)N1CCC(Cc2cnc(C(=O)N3CCCC3)cn2)C1 (configuration not stated) | -23.6
25 | O=S(=O)(N1CCCCC1)N1CCC(Oc2cnccn2)CC1 | -14.1
26 | CN(C)S(=O)(=O)N1CCN(Cc2ccnc(N3CCCC3)n2)CC1 | -4.42
27 | O=C(CN(Cc1cccs1)C1CCS(=O)(=O)C1)NCC1CCCCC1 (configuration not stated) | 0.611
28 | Cc1nc2cc(NCc3cnn(C)c3)ccc2n1C | 13.1
29 | CCC1(CC)CC(=O)N(CC(O)c2ccc(Cl)cc2)C1=O (configuration not stated) | 4.06
30 | CC(C)c1noc(CCNC(=O)NCC2COc3ccccc3O2)n1 (configuration not stated) | 1.03
31 | CCS(=O)(=O)NCC(=O)N(C1CC1)C1Cc2ccccc2C1 | 4.25
32 | COC(=O)NCC(=O)NC1(C)CCc2ccccc2C1 (configuration not stated) | 4.29
33 | COC1CCN(c2ccc(F)cc2CN(C)C(C)C(N)=O)CC1 (configuration not stated) | 9.13
34 | CCc1ccc(C(COC)NC(=O)c2ccsc2)o1 (configuration not stated) | 1.57
35 | O=C(OCc1ccccc1)c1cccc(NC(=O)C2COCCO2)c1 (configuration not stated) | -0.488
36 | CNC(=O)CCS(=O)(=O)Cc1coc(-c2ccc(F)cc2)n1 | -3
37 | Cc1nn(CC(=O)N2CCCN(c3cccnn3)CC2)c(C)c1Cl | -1.2
38 | O=C(CCC(=O)N1CCCC1c1ccsc1)N1CCOCC1 (configuration not stated) | -10.2
39 | Cc1cc2c(o1)CC(C)(C)CC2NC(=O)CNC(=O)C1CC1 (configuration not stated) | 4.57
40 | COCc1noc(-c2nn(-c3ccc(F)cc3)c3c2CCC3)n1 | 2.87
41 | Cc1nc(NC(=O)N[C@H](CO)c2ccccc2)sc1C | -7.32
42 | c1cc(CN2CCSC3(CCCCC3)C2)no1 | 0.807

Row | Structure (SMILES) | cytotoxicity at 10 µM [%]
43 | CS(=O)(=O)c1nccn1CCOc1ccccc1F | 4.05
44 | CC(CO)N(C)C(=O)c1cn(-c2ccc(Br)cc2)cn1 (configuration not stated) | -2.87
45 | OC1(CNC2CCN(c3ccccn3)CC2)CCc2ccccc21 (configuration not stated) | -3.48
46 | CCC1CN(C(=O)c2ncccc2O)CCC(=O)N1Cc1ccccc1 (configuration not stated) | 3.2
47 | Cc1nn(C)c2ncnc(NCC(O)CN3CCCCC3)c12 (configuration not stated) | 1.2
48 | O=C(CC(F)(F)F)N1CCCC(c2nccn2Cc2ccncc2)C1 (configuration not stated) | 3.22
49 | C[C@@H]1CN(C2CCN(c3ccccc3F)CC2)CC[C@]1(C)O | -5.32
50 | N[C@@H]1CC[C@@H](Nc2nccc(CCC(F)(F)F)n2)C1 | -3.73
51 | CCN(Cc1noc(C2CCC2)n1)C(=O)c1cnc2ccccc2c1 | 8.59
52 | COCCN1CCC(CNC(=O)Nc2ccc(F)c(Cl)c2)C1 (configuration not stated) | 2.59
53 | Cc1cc(C(=O)N2CC(O)CO2)c2cccc(C)c2n1 (configuration not stated) | 7.13
54 | CCc1ccc2nc(-c3cnn(C)c3)cc(C(=O)N3CCCC3)c2c1 | 0.753
55 | C[C@@H]1CN(CCCOc2ccc(F)cc2)CC[C@@]1(O)C1CCOCC1 | -8.01
56 | Cc1c(C(C)N)cnn1-c1cccc2ccccc12 (configuration not stated) | 10.7
57 | CCc1oc(C(=O)NC(C)c2ncn[nH]2)cc1CN1CCCC1 (configuration not stated) | -5.92
58 | Cc1cc(C)c(C#N)c(NCCSc2nncn2C)n1 | -1.01
59 | CN1C[C@@H](NC(=O)C(C)(C)C)C[C@H]1C(=O)NCc1ncc[nH]1 | 0.452
60 | CSc1ccc(C(=O)N2CCCC(Nc3ccc(F)cc3)C2)cc1 (configuration not stated) | -11.4
61 | Cc1c(C(=O)N(C)C)cccc1N(C)S(C)(=O)=O | 8.19
62 | Cc1nc(C)n(C2CCCN(C(=O)CCOCC(C)C)C2)n1 (configuration not stated) | -0.734
63 | Cc1nc(-c2ccccc2)n(CC(=O)NC2CCCC2)n1 | -0.248

Row | Structure (SMILES) | cytotoxicity at 10 µM [%]
64 | COc1ccccc1CNC(=O)CNCCn1cc(C)cn1 | -1.9
65 | O=C(CN1C=Nc2ccccc2S1(=O)=O)NCc1ccccc1 | -3.95
66 | Cc1ccc(C(=O)NC2CCN(CC(=O)N(C)c3ccccc3)CC2)o1 | -3.73
67 | Cc1cnc2c(S(=O)(=O)NCC3CC3)cccc2c1 | -2.87
68 | CCc1ncc2c(n1)CN(CC(=O)Nc1ccncc1)CC2 | 0.0264
69 | Cc1nccn1C1CCCN(C(=O)c2ccc3nnc(C)n3c2)C1 (configuration not stated) | 2.01
70 | CC(C(=O)NC1CC1)N1CCN(Cc2ccn(C)c(=O)c2)CC1 (configuration not stated) | -5.57
71 | N#CC1(C(=O)N2CCCN(c3nccs3)CC2)CCCC1 | -11.1
72 | CCOc1c(Cl)cc(/C=C/c2ncc(C(=O)O)s2)cc1OC | 3.91
73 | O=C(COCc1ccccc1)N1CCCC1c1noc(C2CC2)n1 (configuration not stated) | -1.98
74 | Cc1nc(C2CCCN2C(=O)COCc2ccccc2)no1 (configuration not stated) | -2.66
75 | O=C(CC1CC2(CCN(CC3CC3)CC2)Oc2ccccc21)NC1CC1 (configuration not stated) | 8.5
76 | CCC1=N[C@@]2(CC[C@@H]3CN(CC4CC4)C[C@@H]32)C(=O)N1CC | 6.56
77 | CN1CCCc2c1nc1c(c2N)CCCC1 | 11.2
78 | O=C(O)[C@]12CCCN(Cc3ccoc3)C[C@H]1CN(c1ncccn1)C2 | 7.37
79 | COCCN1CCO[C@@H]2CN(C(=O)NCc3ccccc3)CC[C@@H]2C1 | 3.23
80 | CN(C)C(=O)CO[C@H]1CN(Cc2cccc(C#N)c2)[C@@H]2COC[C@H]12 | 11.4
81 | CN(Cc1cn2c(n1)CN(C(=O)c1ccc[nH]1)CC2)Cc1ccco1 | -3.55
82 | COc1cccc(C(=O)N2C[C@@H]3CC[C@H]2CN(Cc2cscn2)C3)c1 | 1.5
